The results in this text go back to ChEMBL document CHEMBL1153554, “Mechanisms by which the G333D mutation in human immunodeficiency virus type 1 Reverse transcriptase facilitates dual resistance to zidovudine and lamivudine” (Antimicrob Agents Chemother, 2008).

Active and inactive are the calls of the source. The calls are words filed in the database; no cut-off is given here.

The subject of assay [1] is Human immunodeficiency virus 1. The assay can be described thus: Binding affinity to HIV1 LAI reverse transcriptase M41L/L210W/T215Y/M184V/G333D mutant assessed as ATP-mediated excision of zidovudine-monophosphate from chain terminated RNA/DNA template/primer duplex. Summed up: (§1)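 The AZT-MP-terminated ³²P-P20 primer was annealed to a 35-nt RNA template (T35). 200 nM active-site RT with 20 nM T/P in 50 mM Tris-HCl pH 8.0, 50 mM KCl. Started with 3.0 mM ATP and 10 mM MgCl₂. Timed aliquots were quenched and separated on denaturing urea-PAGE, then phosphorimaged.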

The test system of assay [2] is Human immunodeficiency virus type 1 reverse transcriptase (Human immunodeficiency virus 1), Q72547 [M41L,L210W,T215Y,M184V]. As to the kind of experiment: Binding affinity to HIV1 LAI reverse transcriptase M41L/L210W/T215Y/M184V mutant assessed as ATP-mediated excision of zidovudine-monophosphate from chain terminated RNA/DNA template/primer duplex. Summed up: as §1

Assay [3] concerns the target Human immunodeficiency virus type 1 reverse transcriptase (Human immunodeficiency virus 1, UniProt Q72547, L210W/M41L/T215Y). The assay can be described thus: Binding affinity to HIV1 LAI reverse transcriptase M41L/L210W/T215Y mutant assessed as ATP-mediated excision of zidovudine-monophosphate terminated DNA/DNA template/primer duplex chain at 100 uM by gel shift mobility assay. The method in brief:
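Native 4% PAGE in Tris-acetate pH 8.0 with 1 mM EDTA, 30 min at 100 V, room temperature. The shifted band was taken as a 1:1 RT-T/P complex to give Kd. Mean ± SD of three experiments.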
(In general: A gel shift assay detects complexes by their altered migration in electrophoresis.)

Assay [4] concerns Human immunodeficiency virus 1. As to the kind of experiment: Selectivity ratio of Kd for excision of zidovudine-monophosphate terminated DNA/DNA template/primer duplex chain in HIV1 LAI reverse transcriptase M41L/L210W/T215Y mutant to Kd for excision of zidovudine-monophosphate terminated DNA/DNA template/primer duplex chain in wild type HIV1 LAI reverse transcriptase by gel shift mobility assay.

For assay [5], the system named is Human immunodeficiency virus 1. The assay can be described thus: Selectivity ratio of Kd for excision of zidovudine-monophosphate terminated DNA/DNA template/primer duplex chain in HIV1 LAI reverse transcriptase M184V mutant to Kd for excision of zidovudine-monophosphate terminated DNA/DNA template/primer duplex chain in wild type HIV1 LAI reverse transcriptase by gel shift mobility assay.

Assay [6] has as its system Human immunodeficiency virus 1. The assay can be described thus: Selectivity ratio of Kd for excision of zidovudine-monophosphate terminated DNA/DNA template/primer duplex chain in HIV1 LAI reverse transcriptase M41L/L210W/T215Y/M184V/G333D mutant to Kd for excision of zidovudine-monophosphate terminated DNA/DNA template/primer duplex chain in wild type HIV1 LAI reverse transcriptase by gel shift mobility assay.

For the molecule `Cc1cn([C@H]2C[C@H](N=[N+]=[N-])[C@@H](COP(=O)(O)O)O2)c(=O)[nH]c1=O` [AZIDOTHYMIDINE MONOPHOSPHATE], the result in assay [1] and in assay [2] was Active. Moreover, the Kd in assay [3] turned out to be 18.8 nM. For the same molecule, the Ratio was 1 in assay [4], 3.8 in assay [5] and 2.3 in assay [6].

By Kd is commonly meant the free concentration of one partner at which half of the binding sites on the other are occupied at equilibrium, for simple one-to-one binding.
